The text below walks through data of PubChem BioAssay.

The nature of experiment [1]: Her2 expression decrease, cell viability multiplex – SKBR3 breast tumor cells, AlphaScreen, ATP viability, primary screen (AID 461;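 active = Her2 level under about 52% in both replicate screens, with viability over 70% of control, limit read from the data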;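 for Her2 level: lower value means less Her2 protein in the cells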;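 for viability: percent of carrier control wells set as 100% viability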). The settings on record: SKBR3 Her2 protein level, 18-24 h, measured here: SKBR3 viability, ATP luminescence, at 10 µM.
In experiment [2] the target is Receptor tyrosine-protein kinase erbB-2 (Homo sapiens) (UniProt P04626). The description is as above. As to conditions: 18-24 h, at 10 µM, stronger effect = lower value.
Receptor tyrosine-protein kinase erbB-2 (Homo sapiens), sequence (P04626 whole entry, looked up): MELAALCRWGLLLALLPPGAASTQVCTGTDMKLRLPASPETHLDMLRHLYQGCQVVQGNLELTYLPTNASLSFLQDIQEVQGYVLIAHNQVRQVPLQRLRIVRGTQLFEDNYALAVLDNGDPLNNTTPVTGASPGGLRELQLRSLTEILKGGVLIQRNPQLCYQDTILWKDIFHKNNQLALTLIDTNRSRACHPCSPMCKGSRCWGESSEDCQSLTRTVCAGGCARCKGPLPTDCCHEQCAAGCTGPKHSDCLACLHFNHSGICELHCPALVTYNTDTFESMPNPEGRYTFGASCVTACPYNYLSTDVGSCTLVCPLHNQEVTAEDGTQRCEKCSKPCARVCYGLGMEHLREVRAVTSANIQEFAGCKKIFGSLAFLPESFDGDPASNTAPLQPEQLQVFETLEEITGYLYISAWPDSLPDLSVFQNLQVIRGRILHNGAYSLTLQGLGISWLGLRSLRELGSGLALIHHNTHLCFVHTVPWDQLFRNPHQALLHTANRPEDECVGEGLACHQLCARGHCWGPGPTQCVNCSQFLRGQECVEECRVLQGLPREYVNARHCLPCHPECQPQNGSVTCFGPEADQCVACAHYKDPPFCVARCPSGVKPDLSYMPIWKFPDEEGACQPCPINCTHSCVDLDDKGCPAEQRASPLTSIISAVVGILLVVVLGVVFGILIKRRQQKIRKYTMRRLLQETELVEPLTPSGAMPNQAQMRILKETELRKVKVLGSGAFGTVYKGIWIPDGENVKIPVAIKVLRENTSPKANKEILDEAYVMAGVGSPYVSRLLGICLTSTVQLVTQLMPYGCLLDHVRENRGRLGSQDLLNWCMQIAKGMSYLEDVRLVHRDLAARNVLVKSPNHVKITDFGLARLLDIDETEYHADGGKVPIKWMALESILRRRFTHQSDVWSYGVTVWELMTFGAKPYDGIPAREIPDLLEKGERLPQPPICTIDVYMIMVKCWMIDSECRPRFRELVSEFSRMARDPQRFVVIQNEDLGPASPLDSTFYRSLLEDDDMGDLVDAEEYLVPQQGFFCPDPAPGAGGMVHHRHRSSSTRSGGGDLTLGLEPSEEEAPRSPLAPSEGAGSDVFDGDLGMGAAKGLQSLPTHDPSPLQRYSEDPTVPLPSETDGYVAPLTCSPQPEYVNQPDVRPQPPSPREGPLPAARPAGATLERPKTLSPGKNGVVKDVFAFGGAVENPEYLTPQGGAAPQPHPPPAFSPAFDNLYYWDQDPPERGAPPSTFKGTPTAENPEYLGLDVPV
Experiment [3] is described as follows: reduced viability of SK-BR-3 breast cancer cells – cell-based, 24 h, human, pilot screen (AID 572).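 Note: compound exposure lasted between 18 and 24 h rather than exactly 24 h; 100% = carrier-treated control wells.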 As to conditions: SK-BR-3 viability, CellTiter-Glo luminescence, at 10 µM, stronger effect = lower value.
Experiment [4] can be described thus: HUVEC growth inhibition – cell-based, human, primary screen (AID 575;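 active = viability at or below 30% in both replicate assays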;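 note: 100% = median of untreated cell wells with 0.1% DMSO on each plate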). The settings on record: HUVEC proliferation, CellTiter-Glo luminescence, 72 h; at 10 µM; stronger effect = lower value. The gist of the method:
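Assay system: Primary human umbilical vein endothelial cells | Quantity: 1250 cells per well | Medium: Supplemented EBM, 2% fetal bovine serum | Detection: CellTiter-Glo luminescence measuring cellular ATP | Read-out: % viability vs DMSO wells | Plate: Collagen-coated 384-well format | Times: 72 h exposure, 37 °C, 5% CO2, 30 min RT equilibration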

Experiment [5] is described as follows: H69AR cell proliferation blockers – human, duplicate replicates, primary screen (AID 580;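 active = viability at or under a set limit in both replicates, limit being median viability minus 3 SD, cut at about 48% in these data, passing the limit was not always enough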;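 note: 100% = mean luminescence of untreated wells and 0% = no signal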). The settings on record: H69AR lung tumor cells viability, ATP luminescence, 72 h; at 10 µM; stronger effect = lower value.
Experiment [6] is described as follows: MRP1 drug-resistance reversers in H69AR cells – cell-based, doxorubicin co-treatment, pilot screen (AID 601;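 active = viability loss from added drug above about 55%, and viability with drug at most 40%, in both replicates, limit read from the data, passing the limit was not always enough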). The settings on record: CellTiter-Glo, 72 h, at 10 µM; for differential viability (reversal): stronger effect = higher value.
Experiment [7] can be described thus: yeast transport mutant growth inhibition pilot in 384-well plates, post-Golgi transport modulator project (AID 636; in the data active = inhibition above about 31%). The settings on record: absorbance 615 nm, about 18 h, stronger effect = higher value.
A short description of experiment [8]: growth suppression of yeast trafficking mutant, preliminary HTS, modulators of trafficking downstream of Golgi apparatus project, 1536-format plate, OD 615 nm (AID 637; in the data active = inhibition above about 30%). The settings on record: yeast transport mutant growth, absorbance 615 nm, 18 h; stronger effect = higher value.
Setting [9] is: H69AR cells + 2 uM doxorubicin, measured here: viability with 2 uM doxorubicin, stronger effect = lower value.
Where [10] appears, read: H69AR cells, compound alone cytotoxicity.

Structures are written as SMILES. Calls of active or inactive are those of the source.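 Rule for the calls, unless noted: active = viability at or below 10% of carrier control in both of two separate runs; inconclusive = viability at or below 10% in only one of the two runs; inactive = the rest.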

For the compound `CC(C)[C@H](NC(=O)NC1CCCC1)C(=O)O`, the viability in experiment [1] was 103%; in experiment [3] it was 103% (inactive); in experiment [4], 87.9% (inactive); in experiment [5] it was 104% (inactive); in experiment [6] (setting [9]) it was 89%; in experiment [6] (setting [10]), 104%. Also, the Her2 level in experiment [2] is 97.5% (inactive). Also, the differential viability (reversal) in experiment [6] (H69AR cells + 2 uM doxorubicin) was 15.2% (inactive). Moreover, the values for the inhibition in experiment [7] and in experiment [8] were -0.52% (inactive) and -9.34% (inactive), respectively.

For `COC(=O)c1cn(C(=O)OC)c2ccccc12`, the viability in experiment [1] was 96.5%; in experiment [3], 96.5% (inactive); in experiment [4], 85.1% (inactive); in experiment [5], 87.7% (inactive); in experiment [6] (setting [9]) it was 88.3%; in experiment [6] (setting [10]), 87.7%. Also, in experiment [2], the Her2 level is 102% (inactive). Further, in experiment [6] (H69AR cells + 2 uM doxorubicin), the differential viability (reversal) is -0.61% (inactive). The inhibition was -4.87% (inactive) in experiment [7] and 4.1% (inactive) in experiment [8].

`COc1ccc(N2C(=O)CC(NC3CC3)C2=O)cc1` (stereo not given): the viability was 100% in experiment [1]; 100% (inactive) in experiment [3]; 94.7% (inactive) in experiment [4]; 91.2% (inactive) in experiment [5]; 90.5% in experiment [6] (setting [9]); 91.2% in experiment [6] (setting [10]). Also, the Her2 level in experiment [2] was 89.5% (inactive). The differential viability (reversal) in experiment [6] (H69AR cells + 2 uM doxorubicin) is 0.64% (inactive). The results for the inhibition in experiment [7] and in experiment [8] were -3.82% (inactive) and -6% (inactive), respectively.

Consider `COc1ccc(OC)c(N(CC(=O)N2CCN(c3cc(Cl)ccc3C)CC2)S(C)(=O)=O)c1`, for which the viability in experiment [1] is 100%; in experiment [3], 100% (inactive); in experiment [4] it was 78.2% (inactive); in experiment [5] it was 75.9% (inactive); in experiment [6] (setting [9]) it was 72%; in experiment [6] (setting [10]), 75.9%. Also, the Her2 level in experiment [2] is 94% (inactive). Further, in experiment [6] (H69AR cells + 2 uM doxorubicin), the differential viability (reversal) is 3.83% (inactive). Also, the values for the inhibition in experiment [7] and in experiment [8] were -5.53% (inactive) and 0.48% (inactive), respectively.

`CN(C(=O)c1ccno1)c1nnc(-c2cnccn2)s1`: the viability in experiment [1] was 107%; in experiment [3] it was 107% (inactive); in experiment [4], 108% (inactive); in experiment [5], 103% (inactive); in experiment [6] (setting [9]) it was 95.9%; in experiment [6] (setting [10]), 103%. Moreover, the Her2 level in experiment [2] is 102% (inactive). In addition, the differential viability (reversal) in experiment [6] (H69AR cells + 2 uM doxorubicin) was 6.98% (inactive). Moreover, the inhibition in experiment [7] is -6.22% (inactive); in experiment [8], 1.83% (inactive).

Regarding `Cc1ccccc1NC(=O)NCCCN1CCN(C2CCCCC2)CC1`, the viability was 102% in experiment [1]; 102% (inactive) in experiment [3]; 104% (inactive) in experiment [4]; 95.8% (inactive) in experiment [5]; 93.4% in experiment [6] (setting [9]); 95.8% in experiment [6] (setting [10]). In addition, in experiment [2], the Her2 level is 102% (inactive). Besides, the differential viability (reversal) in experiment [6] (H69AR cells + 2 uM doxorubicin) is 2.42% (inactive). Further, the inhibition in experiment [7] is -1.04% (inactive); in experiment [8] it was 0.16% (inactive).

Take `CCN(C(=O)COC(=O)c1cc(C)n(-c2ccc(F)cc2)c1C)C1CCS(=O)(=O)C1` (stereo not given): the viability in experiment [1] is 85.5%; in experiment [3], 85.5% (inactive); in experiment [4] it was 103% (inactive); in experiment [5], 103% (inactive); in experiment [6] (setting [9]), 104%; in experiment [6] (setting [10]) it was 103%. Besides, in experiment [2], the Her2 level was 93.5% (inactive). In addition, the differential viability (reversal) in experiment [6] (H69AR cells + 2 uM doxorubicin) is -0.795% (inactive). Also, the inhibition in experiment [7] is -3.47% (inactive); in experiment [8], 1.61% (inactive).

For the compound `Cn1cnnc1SCC(=O)Nc1ccccc1Sc1ccccc1`, the viability was 107% in experiment [1]; 107% (inactive) in experiment [3]; 113% (inactive) in experiment [4]; 98.8% (inactive) in experiment [5]; 90.4% in experiment [6] (setting [9]); 98.8% in experiment [6] (setting [10]). Also, the Her2 level in experiment [2] was 91.5% (inactive). Also, in experiment [6] (H69AR cells + 2 uM doxorubicin), the differential viability (reversal) was 8.32% (inactive). The inhibition in experiment [7] was -8.24% (inactive); in experiment [8] it was 4.67% (inactive).

For `CC(=O)N(c1ccc(N(C(C)=O)S(=O)(=O)c2cccs2)cc1)S(=O)(=O)c1cccs1`, the viability in experiment [1] is 90%; in experiment [3], 90% (inactive); in experiment [4] it was 85% (inactive); in experiment [5], 86% (inactive); in experiment [6] (setting [9]), 108%; in experiment [6] (setting [10]) it was 86%. For the same compound, the Her2 level in experiment [2] was 104% (inactive). The differential viability (reversal) in experiment [6] (H69AR cells + 2 uM doxorubicin) was -22.3% (inactive). For the same compound, the inhibition in experiment [7] was -1.18% (inactive); in experiment [8], 1.15% (inactive).

For the compound `CCCCC(=O)NCCc1ccc(S(N)(=O)=O)cc1`, the viability in experiment [1] is 104%; in experiment [3] it was 104% (inactive); in experiment [4] it was 95.4% (inactive); in experiment [5], 97.1% (inactive); in experiment [6] (setting [9]) it was 87.7%; in experiment [6] (setting [10]), 97.1%. For the same compound, the Her2 level in experiment [2] is 104% (inactive). Besides, in experiment [6] (H69AR cells + 2 uM doxorubicin), the differential viability (reversal) is 9.4% (inactive). Further, the inhibition in experiment [7] is -2.16% (inactive); in experiment [8] it was 2.62% (inactive).

Consider `CC(=O)Nc1ccc(S(=O)(=O)NCC(C)NS(=O)(=O)c2ccc(NC(C)=O)cc2)cc1` (stereo not given), for which the viability in experiment [1] was 106%; in experiment [3], 106% (inactive); in experiment [4], 94.5% (inactive); in experiment [5] it was 98.6% (inactive); in experiment [6] (setting [9]) it was 95.5%; in experiment [6] (setting [10]), 98.6%. In addition, the Her2 level in experiment [2] is 114% (inactive). The differential viability (reversal) in experiment [6] (H69AR cells + 2 uM doxorubicin) is 3.06% (inactive). The values for the inhibition in experiment [7] and in experiment [8] were 0.13% (inactive) and -1.27% (inactive), respectively.

Take `COc1ccc(OCC(=O)N2CCN(C(=O)c3cccs3)CC2)cc1`: the viability was 117% in experiment [1]; 117% (inactive) in experiment [3]; 83.5% (inactive) in experiment [4]; 87.4% (inactive) in experiment [5]; 85.6% in experiment [6] (setting [9]); 87.4% in experiment [6] (setting [10]). In experiment [2], the Her2 level was 82.5% (inactive). In experiment [6] (H69AR cells + 2 uM doxorubicin), the differential viability (reversal) was 1.78% (inactive). The inhibition in experiment [7] was -3.29% (inactive); in experiment [8], -2.9% (inactive).

Take `CC1CCCCC1NC(=O)C1CCN(C(=O)NC2CCCCC2)CC1` (stereo not given): the viability in experiment [1] is 94.5%; in experiment [3], 94.5% (inactive); in experiment [4] it was 90.8% (inactive); in experiment [5], 102% (inactive); in experiment [6] (setting [9]), 95.3%; in experiment [6] (setting [10]) it was 102%. In experiment [2], the Her2 level is 108% (inactive). The differential viability (reversal) in experiment [6] (H69AR cells + 2 uM doxorubicin) is 6.41% (inactive). Also, the inhibition in experiment [7] is -0.78% (inactive); in experiment [8], 0.17% (inactive).

Turning to `CC(C)(C)n1ncc2c(=O)n(CC(=O)c3ccccc3)cnc21`, the viability was 95% in experiment [1]; 95% (inactive) in experiment [3]; 80.2% (inactive) in experiment [4]; 84.2% (inactive) in experiment [5]; 86.9% in experiment [6] (setting [9]); 84.2% in experiment [6] (setting [10]). The Her2 level in experiment [2] was 84% (inactive). Further, the differential viability (reversal) in experiment [6] (H69AR cells + 2 uM doxorubicin) is -2.76% (inactive). Further, the inhibition is -0.39% (inactive) in experiment [7] and -3.23% (inactive) in experiment [8].

In the case of `COc1ccccc1-c1cn[nH]c(=S)n1`, the viability is 101% in experiment [1]; 101% (inactive) in experiment [3]; 100% (inactive) in experiment [4]; 96.1% (inactive) in experiment [5]; 92.9% in experiment [6] (setting [9]); 96.1% in experiment [6] (setting [10]). In addition, the Her2 level in experiment [2] is 108% (inactive). Moreover, the differential viability (reversal) in experiment [6] (H69AR cells + 2 uM doxorubicin) was 3.25% (inactive). Besides, the inhibition in experiment [7] was 1.07% (inactive); in experiment [8], -8.06% (inactive).

Turning to `O=S(=O)(NCCc1ccccn1)c1cccs1`, the viability in experiment [1] is 99%; in experiment [3], 99% (inactive); in experiment [4], 97.4% (inactive); in experiment [5], 101% (inactive); in experiment [6] (setting [9]), 98.3%; in experiment [6] (setting [10]), 101%. Also, in experiment [2], the Her2 level was 93% (inactive). Also, the differential viability (reversal) in experiment [6] (H69AR cells + 2 uM doxorubicin) was 2.29% (inactive). Also, the inhibition in experiment [7] was -7.07% (inactive); in experiment [8] it was 4.1% (inactive).
